Screening data (PubChem BioAssay)
HEK293 NFkB inh = inhibitors of PMA/ionomycin-induced NF-kB reporter, primary screen, antigen receptor NF-kB inhibitor project, cell-based, HEK-293 luciferase reporter, luminescence. inhibition, % at 3 µM. AID 465, 2006. actives 0.21% (n = 62,000). HEK-293 NF-kB luciferase reporter;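 active means inhibition above the mean of all tested compounds plus 3 SD, cut at about 40% in these data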
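System: NF-kB luciferase reporter HEK-293 cells | Replication: Single test | Control set: DMSO vs reference inhibitor | Evaluation: % inhibition | Schedule: 1 h pretreatment, 16 h stimulation, 37 °C | Probe or stimulus: PMA with ionomycin | Compound dosing: One dose, 3 µM | Detection: Luciferase luminescence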
M1 antag = antagonists of rat M1 muscarinic receptor | Muscarinic acetylcholine receptor M1 (Rattus norvegicus), P08482 | CHO-M1 cells, Fluo-4 calcium, ACh EC80 antagonist mode; active compounds read low | B-score at 10 µM | actives 3.4% (n = 64,000) | AID 628, 2007;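 active means calcium fluorescence response, raw or row-and-column corrected B-score, differing from the plate sample mean either way at a set confidence level, mostly lower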
hDAT+cocaine = changed hDAT dopamine uptake under cocaine IC80, either direction, primary screen, cocaine antagonist project, cell-based, LLC-PK1 hDAT, [14C]-dopamine uptake, MLSMR; LLC-PK1 hDAT cells, [14C]-dopamine uptake with cocaine IC80; actives deviate in either direction; B-score at 10 µM; actives 1.3% (n = 110,000);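 active means Z score or B-score, a plate-position-corrected score, falls beyond the plate's 99.7% confidence bounds, in either direction; inactive means both scores lie inside the 99.7% bounds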
Target sequence (Q01959 whole entry, looked up): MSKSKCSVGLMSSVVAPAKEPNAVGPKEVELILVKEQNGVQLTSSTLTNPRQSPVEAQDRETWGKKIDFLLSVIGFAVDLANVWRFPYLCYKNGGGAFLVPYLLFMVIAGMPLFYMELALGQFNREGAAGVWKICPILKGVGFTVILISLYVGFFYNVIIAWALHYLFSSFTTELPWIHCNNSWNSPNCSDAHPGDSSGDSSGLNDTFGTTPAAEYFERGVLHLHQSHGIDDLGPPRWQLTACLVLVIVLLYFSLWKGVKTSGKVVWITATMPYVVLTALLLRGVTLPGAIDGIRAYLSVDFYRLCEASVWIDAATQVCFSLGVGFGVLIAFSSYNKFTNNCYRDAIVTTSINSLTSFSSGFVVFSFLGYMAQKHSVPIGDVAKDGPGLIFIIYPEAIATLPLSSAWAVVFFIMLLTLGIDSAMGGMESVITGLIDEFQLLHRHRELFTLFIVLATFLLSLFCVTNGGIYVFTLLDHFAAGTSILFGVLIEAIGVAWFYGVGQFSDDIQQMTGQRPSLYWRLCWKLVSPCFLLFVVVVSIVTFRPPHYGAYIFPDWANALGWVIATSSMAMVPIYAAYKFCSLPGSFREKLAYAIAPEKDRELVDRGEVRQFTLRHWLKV
M1 ag = M1 muscarinic receptor agonists, primary screen, CHO-M1 cells, Fluo-4 calcium, agonist mode; B-score at 10 µM; actives 3% (n = 64,000); AID 626, 2007; Fluo-4 calcium fluorescence; active compounds read high;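 active means fluorescence rise, raw or as B-score row- and column-corrected plate score, outside the 99.7% band of its plate's samples, either direction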
D1 mod = D1 CRE-luciferase signal change, two-sided – cell-based, HEK293 D1, dopamine EC30, D1 allosteric modulator project, primary screen. dopamine EC30 potentiation; actives deviate in either direction. B-score at 10 µM. actives 5.9% (n = 58,000). D(1A) dopamine receptor (Homo sapiens), P21728. AID 641, 2007;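 active means luminescence count or its row- and column-corrected plate score outside the 99.7% band of the plate's sample wells, on either side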
BAP1 inh = inhibitors of BAP1 deubiquitinase, primary screen, biochemical, Ub-AMC fluorescence, kinetic; Ubiquitin carboxyl-terminal hydrolase BAP1 (Homo sapiens), Q92560; recombinant BAP1, Ub-AMC hydrolysis fluorescence kinetic; active compounds read low; actives 0.48% (n = 72,000); calls only at 20 µM;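 active means activity remaining at or below 50% of control, provided the compound also passes the data quality filters; inactive means the rest, including low values that fail the filters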
D1 PAM confirm = D1 receptor positive allosteric modulators, retest, confirmation, cell-based, HEK293 D1, CRE-luciferase, duplicate. shares compounds with D1 mod. dopamine EC30 potentiation; active compounds read high. luminescence at 10 µM. actives 88% (n = 2,200);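 active means luminescence in either of two replicates above the same-plate mean plus 3 SD of the low-dose dopamine control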
D1 ag no DA = D1 receptor agonism without dopamine, confirmation, mechanism study for D1 allosteric modulator project, cell-based, HEK293 D1, CRE-luciferase, secondary assay 1 | shares compounds with D1 mod | luminescence, no dopamine; active compounds read high | luminescence at 10 µM | actives 0.8% (n = 1,900) | AID 646, 2007; in the data active means luminescence above about 3900
Isoprot counter = alters isoproterenol CRE-luciferase response in HEK293 cells. shares compounds with D1 mod. HEK293 D1 CRE-luciferase, isoproterenol EC30 counter-screen. calls only at 10 µM. actives 63% (n = 2,200);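 active means luminescence in either replicate above plate mean of wells with a partly effective reference agonist dose plus 3 SD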;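 further: isoproterenol raises cAMP through native beta-adrenoceptor Gs so signal bypasses D1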
A number is an active result; – = inactive; · = no result shown; + = active, no number. The list is not random: actives were taken first. Their share in the collection is about 7.2%.

SMILES	HEK293 NFkB inh	M1 antag	hDAT+cocaine	M1 ag	D1 mod	BAP1 inh	D1 PAM confirm	D1 ag no DA	Isoprot counter
N#Cc1nc(-c2ccccc2F)oc1NCCc1ccccc1	·	·	–	·	·	·	·	·	·
CCOC(=O)c1cc2c(=O)n3ccccc3nc2n(CC(C)C)c1=NC(=O)c1ccco1	–	–	–	–	8.3	–	18960	–	+
CCCC(c1nnnn1C1CCCC1)N1CCN(C(=O)c2ccco2)CC1 (centres undefined)	–	–	–	–	3.4	–	–	–	–
CC1=C(C(=O)OCc2ccccc2)C(c2ccccc2[N+](=O)[O-])CC(=O)N1 (centres undefined)	·	·	·	·	·	–	·	·	·
C/C(Cl)=C/Cn1c(SC(C)C)nc2c1c(=O)[nH]c(=O)n2C	–	–	–	–	32	–	17228	–	+
CCn1cc(C(=O)OCC(=O)Nc2c(C)n(C)n(-c3ccccc3)c2=O)c(=O)c2ccc(C)nc21	–	–	–	–	–	–	·	·	·
Cc1onc(-c2ccccc2)c1C(=O)Oc1cccnc1	–	–	–	–	6.7	–	13128	–	+
Cc1ccc2c(c1)N(C(=O)CSc1nncn1C)C(C)(C)c1ssc(=S)c1-2	–	·	–	·	2.8	–	6228	·	+
COc1ccc(NS(=O)(=O)c2ccc(N=Cc3ccc([N+](=O)[O-])cc3)cc2)nn1	·	·	·	·	·	–	·	·	·
C=CCSc1nc2c(c(=O)[nH]c(=O)n2C)n1Cc1ccc(C)cc1	–	–	·	–	·	–	·	·	·
CN(Cc1ccccc1)c1nc2c(c(=O)[nH]c(=O)n2C)n1CCOc1ccccc1	–	–	–	–	6.8	–	12188	–	+
CCc1ccc(C2C(C#N)=C(N)SC(N)=C2C#N)cc1	–	–	–	–	–	–	·	·	·
CCOc1ccccc1C1C(C#N)=C(N)SC(N)=C1C#N	–	–	·	–	–	–	·	·	·
COc1ccc(-c2noc(COc3ccc4ccccc4c3Br)n2)cc1OC	–	–	–	–	3.7	–	8636	–	–
Nc1cc2c(cc1C(=O)c1ccc(Br)cc1)OCCO2	·	·	·	·	·	–	·	·	·
CCCN1C(=O)c2ccccc2NC1c1ccc(OC)cc1O (centres undefined)	–	–	–	–	4.4	·	–	–	–
CCOc1ccc(-c2noc(-c3cccnc3)n2)cc1OC	–	–	·	–	4.3	–	10956	–	–
CCCS(=O)(=O)N1CCCC(C(=O)NCCN(C)Cc2ccccc2)C1 (centres undefined)	–	–	–	–	–	–	·	·	·
CC(C)(C)c1ccc(S(=O)(=O)N2CCN(c3ccc([N+](=O)[O-])cc3)CC2)cc1	·	·	·	·	·	–	·	·	·
CCOc1ccc(C2C(C#N)=C(N)SC(N)=C2C#N)cc1OC	·	–	–	64	6.1	–	10912	–	–
CCn1cc(C(=O)NCCCN(C)c2ccccc2)c(=O)c2cc(S(=O)(=O)N(C)C)ccc21	–	–	–	–	5.56	–	8908	–	+
Cc1cccc(C)c1NC(=O)CSc1nc(-c2ccco2)cc(C(F)(F)F)n1	·	·	–	·	·	·	·	·	·
CC(C)Sc1nc2c(c(=O)n1-c1ccc(F)cc1)SCC2	–	–	–	–	11	–	23632	–	+
C#CCN(C#N)c1nc(NCC)nc(NC(C)C)n1	–	–	–	–	16.7	–	18300	–	+
CSc1ncc(Cl)c(C(=O)NCc2ccc3c(c2)OCO3)n1	–	–	–	–	12	–	16252	–	+
SMILES	HEK293 NFkB inh	M1 antag	hDAT+cocaine	M1 ag	D1 mod	BAP1 inh	D1 PAM confirm	D1 ag no DA	Isoprot counter
N#Cc1ccccc1Cn1c(=O)n(Cc2ccc(C(=O)NCc3ccco3)cc2)c(=O)c2sccc21	–	–	–	–	16	–	10644	–	+
Cc1ccc(CNc2nc3ccccc3n3nnnc23)cc1	–	–	–	–	3.4	–	15516	–	–
c1cncc(-c2nc3ccccc3o2)c1	–	–	–	–	–	–	·	·	·
COc1ccc(OC)c(NC2c3ncccc3C(=O)N2Cc2ccco2)c1 (centres undefined)	–	–	–	–	8.7	–	11124	·	+
COc1nc(NCc2ccco2)nc(N2CCC(C)CC2)n1	–	–	–	–	10	–	15736	–	+
O=C(Nc1ccccc1-c1nc2ccccc2s1)c1ccc([N+](=O)[O-])cc1	·	·	·	·	·	–	·	·	·
Cc1cc(C)n(-c2nc3c(c(=O)[nH]c(=O)n3C)n2Cc2ccccc2)n1	–	–	–	–	7.9	–	11052	–	+
COC(=O)c1ccccc1NC(=O)c1cc(-c2cccc(OC)c2)on1	–	–	·	–	–	–	·	·	·
Clc1ccccc1-c1nnc2sc(C3COc4ccccc4O3)nn12 (centres undefined)	–	–	–	–	–	·	·	·	·
C=CCn1cc(C(=O)NCc2cccnc2)c(=O)c2cc(S(=O)(=O)N(CC)CC)ccc21	–	–	–	–	2.82	–	9940	–	+
Cc1cc(/C=C2/SC(=S)N(c3cccc(Cl)c3)C2=O)c(C)n1-c1cccnc1	·	·	–	·	·	·	·	·	·
CSc1ccccc1NC(=O)c1onc(C)c1Cl	–	–	–	–	1.58	–	7308	–	–
COc1ccc(-c2ccc(SCC(=O)N3CCOCC3)nn2)cc1OC	–	–	–	–	12	–	27680	–	+
CCOC(=O)C1=CN(C)C=C(C(=O)OCC)C1c1ccsc1	–	2.2	–	–	5.8	·	–	–	–
CCC(=O)Nc1nc2c(OC)ccc(OC)c2s1	–	–	–	–	2.9	–	8516	–	–
COc1ccc(C(=O)NCC(=O)n2nc(C)cc2C)cc1	·	·	·	·	·	–	·	·	·
O=C(Nc1ccc(-c2nc3ccccc3s2)c(O)c1)c1cc(=O)c2ccccc2o1	·	·	·	·	·	–	·	·	·
O=C(O)c1ccc(N2C(=O)C3ON(c4ccccc4)C(c4ccccc4F)C3C2=O)cc1 (centres undefined)	–	–	–	–	–	–	·	·	·
Cc1ccc(Cn2c(CN(C)Cc3ccccc3)nc3c2c(=O)n(C)c(=O)n3C)cc1	–	–	–	–	4.9	–	8728	–	+
Cc1ccc(Cl)cc1N(Cc1ccc(C(=O)NCC2CCCO2)cc1)S(=O)(=O)c1ccccc1 (centres undefined)	·	·	·	·	·	–	·	·	·
O=C(CSc1nnc(COc2ccc(F)cc2)o1)N1c2ccccc2CCc2ccccc21	–	–	–	–	4	·	13460	–	–
Cc1cc(C)n(-c2nnc(C)n2/N=C/c2ccco2)n1	·	–	–	–	–	–	·	·	·
